According to ChEMBL document CHEMBL1145909, “Optically active mexiletine analogues as stereoselective blockers of voltage-gated Na(+) channels” (J Med Chem, 2003):

Tests used:
[1] = Half-maximal concentration producing a phasic block (cumulative sodium current reduction at 10 HZ stimulation frequency) in Rana esculenta muscle; format: functional, tissue-based, Muscle tissue
In short: (§1)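 Three-vaseline-gap voltage clamp on single fibers microdissected from the ventral branch of Rana esculenta semitendinosus. After 10 min equilibration, Na⁺ currents recorded at 10 °C from a holding potential of -100 mV. Compounds diluted daily from stocks in physiological/external solution, DMSO at most 0.2%. IC50 from a nonlinear least-squares fit of concentration-response curves; data as mean ± SEM.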

[2] = Half-maximal concentration producing a tonic block (blocking sodium channels at resting conditions during infrequent depolarizing pulses) in Rana esculenta muscle; format: functional, tissue-based, Muscle tissue; in short: as §1
Pelophylax lessonae [3] = test: Ratio of the concentrations of tonic block to that of phasic block; format: functional
Pelophylax lessonae [4] = test: Relative potency producing phasic block, relative to mexileitine

| IC50 [1] | IC50 [2] | Structure (SMILES) | Ratio (Pelophylax lessonae [3]) | Relative potency (Pelophylax lessonae [4]) |
| --- | --- | --- | --- | --- |
| 23 µM | 54 µM | Cc1cccc(C)c1OC[C@@H](C)N [(R)-MEXILETINE] | 2 | 1 |
| 29 µM | 83 µM | Cc1cccc(C)c1OCC(C)N (stereo unspecified) [MEXILETINE] | 3 |  |
| 27 µM | 114 µM | Cc1cccc(C)c1OC[C@H](C)N [(S)-MEXILETINE] | 4 | 1 |
